Data set [1] addresses T1, ATP-dependent translocase ABCB1 (Homo sapiens, UniProt P08183). In words: Modulation of human P-gp transfected in mouse L5178Y cells assessed as change in Rhodamine-123 efflux by measuring fluorescence activity ratio at 0.2 uM pretreated for 10 mins followed by Rhodamine-123 challenge for 20 mins by flow cytometry relative to parental mouse L5178Y cells. As to conditions: 0.5 h, time 30 min. It counts as cell-based. A digest of the protocol:
(§1)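 PAR and MDR cells at 2 × 10^6 cells/mL in serum-free McCoy's 5A. Compound given 10 min at room temperature, then rhodamine-123 (5.2 μM final) for 20 min at 37 °C. Washed twice, resuspended in PBS, mean FL-1 read by flow cytometry. FAR = (MDR treated/untreated)/(PAR treated/untreated). Verapamil 20 μM positive control, DMSO 2% solvent control.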
A general note: Flow cytometry measures light scatter and fluorescence of single cells or particles in a stream.

The target in data set [2] is T1, ATP-dependent translocase ABCB1. In words: Modulation of human P-gp transfected in mouse L5178Y cells assessed as change in Rhodamine-123 efflux by measuring fluorescence activity ratio at 2 uM pretreated for 10 mins followed by Rhodamine-123 challenge for 20 mins by flow cytometry relative to parental mouse L5178Y cells. Type of data set: cell-based. The note with it: 0.5 h, time 30 min. A digest of the protocol:
as §1

The test system of data set [3] is L5178Y. In words: Antiproliferative activity against mouse L5178Y cells assessed as reduction in cell viability incubated for 72 hrs by MTT assay. It counts as functional, cell-based. A digest of the protocol:
(§2)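 Parental L5178Y or human ABCB1-transfected L5178Y MDR subline kept under 60 ng mL−1 colchicine selection; McCoy's 5A, 10% heat-inactivated horse serum, 37 °C. 6 × 10^3 cells/well exposed to 2-fold serial dilutions from 100 μM for 72 h. MTT 4 h, SDS overnight, OD 540/630 nm. Triplicate; IC50 from curve fitting, mean ± SD.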
In general terms: Formazan colour is commonly taken as a measure of viable cells.

In data set [4] the test system is L5178Y. In words: Reversal of multidrug resistance in multidrug resistant mouse L5178Y cells transfected with human ABCB1 assessed as reduction in cell viability incubated for 72 hrs by MTT assay. It counts as functional, cell-based. A digest of the protocol: as §2
Data set [5] in a line: Resistance ratio of IC50 for antiproliferative activity against multidrug resistant mouse L5178Y cells transfected with human ABCB1 to IC50 for antiproliferative activity against mouse L5178Y cells. It counts as functional. The procedure, abridged: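 RR = IC50(MDR)/IC50(PAR), IC50s from the 72 h MTT assay: 2-fold dilutions from 100 μM, 6 × 10^3 cells/well, triplicate. Collateral sensitivity taken as RR < 0.5; RR < 1 counted as selectivity toward resistant cells.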

Data set [6] concerns L5178Y. The experiment in a line: Synergistic antiproliferative activity against multidrug resistant mouse L5178Y cells transfected with human ABCB1 assessed as combination index incubated for 72 hrs in presence of doxorubicin by MTT assay. Type of data set: functional. A digest of the protocol:
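Checkerboard in MDR cells, 6 × 10^3 cells/well. Doxorubicin in serial dilutions from 8.6 μM, crossed with modifier dilutions whose start level was set from its IC50. 72 h at 37 °C under CO2, growth read by MTT. Curves fitted by the median-effect equation; CI reported at 50% inhibition, mean ± SD.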

Where only a bound is given, the exact number is not on record here.

T1 sequence (P08183 whole entry): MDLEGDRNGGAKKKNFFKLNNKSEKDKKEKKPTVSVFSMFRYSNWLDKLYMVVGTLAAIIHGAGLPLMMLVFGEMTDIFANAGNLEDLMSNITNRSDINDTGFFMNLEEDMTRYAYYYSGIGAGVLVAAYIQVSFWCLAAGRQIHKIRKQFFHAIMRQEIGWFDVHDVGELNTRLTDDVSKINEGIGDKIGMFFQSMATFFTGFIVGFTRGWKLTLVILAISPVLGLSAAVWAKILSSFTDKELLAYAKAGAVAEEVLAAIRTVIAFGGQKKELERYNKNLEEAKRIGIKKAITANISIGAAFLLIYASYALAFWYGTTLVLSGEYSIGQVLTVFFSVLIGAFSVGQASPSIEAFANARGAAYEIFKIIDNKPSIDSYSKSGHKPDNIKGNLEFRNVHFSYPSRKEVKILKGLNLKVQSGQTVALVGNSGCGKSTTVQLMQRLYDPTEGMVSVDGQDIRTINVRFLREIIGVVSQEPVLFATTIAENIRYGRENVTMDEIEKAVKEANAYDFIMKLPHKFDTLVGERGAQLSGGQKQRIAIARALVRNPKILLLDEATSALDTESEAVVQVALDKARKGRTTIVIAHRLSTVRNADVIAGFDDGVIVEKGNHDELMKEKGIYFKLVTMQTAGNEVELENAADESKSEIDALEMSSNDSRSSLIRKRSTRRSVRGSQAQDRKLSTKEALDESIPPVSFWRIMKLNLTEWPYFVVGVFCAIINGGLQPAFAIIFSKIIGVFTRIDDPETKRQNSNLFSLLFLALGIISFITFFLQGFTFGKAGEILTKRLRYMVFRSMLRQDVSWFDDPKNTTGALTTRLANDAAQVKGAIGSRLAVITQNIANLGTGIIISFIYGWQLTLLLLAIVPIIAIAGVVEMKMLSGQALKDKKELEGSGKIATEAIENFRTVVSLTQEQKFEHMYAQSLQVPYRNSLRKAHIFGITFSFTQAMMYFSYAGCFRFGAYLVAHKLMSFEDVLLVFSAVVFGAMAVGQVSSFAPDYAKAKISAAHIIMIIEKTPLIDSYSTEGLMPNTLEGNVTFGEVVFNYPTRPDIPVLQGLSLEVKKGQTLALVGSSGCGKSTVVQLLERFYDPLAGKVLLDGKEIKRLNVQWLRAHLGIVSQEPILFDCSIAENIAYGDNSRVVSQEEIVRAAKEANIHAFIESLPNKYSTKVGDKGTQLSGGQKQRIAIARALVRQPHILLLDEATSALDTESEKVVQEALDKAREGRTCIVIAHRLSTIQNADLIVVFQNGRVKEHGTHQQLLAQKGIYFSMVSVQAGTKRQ

The term IC50 denotes the concentration needed to halve the response being measured. In the case of `C=C1CC[C@@H]2[C@](C)(COC(C)=O)[C@H](OC(C)=O)CC[C@@]2(C)[C@@H]1C[C@H](NNC(=O)c1ccco1)C1=CCOC1=O`, the figures for the Ratio in data set [1], in data set [2] and in data set [5] were 2.32, 4.28 and 1.38, respectively. For the same compound, the IC50 came out at 11.1 µM with L5178Y [3] and 15.3 µM with L5178Y [4]. Also, in the data set on L5178Y [6], the CI was less than 1.
Take `C=C1CC[C@@H]2[C@](C)(COC(C)=O)[C@H](OC(C)=O)CC[C@@]2(C)[C@@H]1C[C@H](NNC(=O)c1cccnc1)C1=CCOC1=O`: the Ratio in data set [1] is recorded as 0.49; in data set [2] it was 0.32; in data set [5] it was 0.94. Further, the IC50 is 12.5 µM in the data set with L5178Y [3] and 11.8 µM in the data set with L5178Y [4]. Moreover, the CI in the data set on L5178Y [6] was less than 1.
On to `C=C1CC[C@@H]2[C@](C)(COC(C)=O)[C@H](OC(C)=O)CC[C@@]2(C)[C@@H]1C[C@H](NNC(=O)c1cccs1)C1=CCOC1=O`, for which the Ratio worked out at 0.54 in data set [1], 1.89 in data set [2] and 0.96 in data set [5]. In addition, the 50% inhibitory concentration (IC50) is 15.5 µM in the data set with L5178Y [3] and 15 µM in the data set on L5178Y [4]. Moreover, in the data set on L5178Y [6], the CI is less than 1.
